The values below come from ChEMBL document CHEMBL1629536, “Incorporation of piperazino functionality into 1,3-disubstituted urea as the tertiary pharmacophore affording potent inhibitors of soluble epoxide hydrolase with improved pharmacokinetic properties” (J Med Chem, 2010).

Converted amounts (≈) assume the structure as drawn. A value given as a limit tells only on which side of the number the result lay.

Data set [1] addresses T1, Bifunctional epoxide hydrolase 2 (Homo sapiens, UniProt P34913).
T1 sequence (P34913 whole entry): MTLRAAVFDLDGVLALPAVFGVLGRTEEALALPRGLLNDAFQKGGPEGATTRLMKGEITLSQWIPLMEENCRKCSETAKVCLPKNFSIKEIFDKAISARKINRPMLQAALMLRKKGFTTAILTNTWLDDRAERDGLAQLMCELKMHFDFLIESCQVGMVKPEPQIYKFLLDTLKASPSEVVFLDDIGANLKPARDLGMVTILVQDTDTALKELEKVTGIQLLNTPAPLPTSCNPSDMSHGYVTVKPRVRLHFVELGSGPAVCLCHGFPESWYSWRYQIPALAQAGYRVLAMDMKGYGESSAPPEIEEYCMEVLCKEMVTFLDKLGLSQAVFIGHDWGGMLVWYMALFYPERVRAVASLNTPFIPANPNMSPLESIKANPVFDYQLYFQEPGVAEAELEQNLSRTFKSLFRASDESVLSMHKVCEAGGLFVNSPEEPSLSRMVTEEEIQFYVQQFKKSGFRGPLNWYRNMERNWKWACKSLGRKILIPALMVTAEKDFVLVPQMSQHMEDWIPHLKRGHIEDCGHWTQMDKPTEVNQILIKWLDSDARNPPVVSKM
Briefly: Inhibition of human recombinant soluble epoxide hydrolase expressed in baculovirus expression system by fluorimetric assay.

For another data set, the system named is Mus musculus. Briefly: (§1) Half life in mouse at 5 mg/kg, po. It is filed as ADME, organism-based. Also on record: dose 5 mg/kg, route oral. The note with it: in vivo. The method in brief:
(§2)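 Mice dosed by oral gavage at 5 mg/kg in oleic oil triglyceride containing 3% EtOH. Tail-vein blood was sampled before dosing and at 30, 60, 90, 120, 240, 450, 600 and 1440 min, then centrifuged at 3000 rpm, 4°C, 10 min. Plasma was analysed by LC/MS/MS. AUC and t1/2 came from noncompartmental fitting of the concentration-time data.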

The nature of data set [2]: AUC in mouse at 5 mg/kg, po. Format: ADME, organism-based. Further details: dose 5 mg/kg, route oral. To be noted: plasma. Summed up:
as §2

A short description of data set [3]: Solubility in sodium phosphate buffer at 0.1 M pH 7.4 at 25 degC. Format: physicochemical.
Data set [4] in a line: Cmax in mouse at 5 mg/kg, po. Further details: dose 5 mg/kg, route oral. The note with it: in vivo. Format: ADME, organism-based.
Data set [5] is described as follows: as §1. To be noted: in vivo. It is filed as ADME, organism-based. Also on record: dose 5 mg/kg, route oral. The method in brief:
as §2

The nature of data set [6]: Tmax in mouse at 5 mg/kg, po. It is filed as ADME, organism-based. Further details: dose 5 mg/kg, route oral. The note with it: in vivo.

By IC50 is commonly meant the concentration that gives 50% inhibition. On to `CN1CCN(CCCCOc2ccc(NC(=O)NC34CC5CC(CC(C5)C3)C4)cc2)CC1`, for which the IC50 in data set [1] amounted to 44.8 nM. Take `O=C(Nc1cccc(OCCCCCN2CCNCC2)c1)NC12CC3CC(CC(C3)C1)C2`: in data set [1], the half-inhibitory concentration (IC50) stood at 13.8 nM. The same measure, in the same setting: the value for `CN1CCN(CCCCOc2cccc(NC(=O)NC34CC5CC(CC(C5)C3)C4)c2)CC1` was 13.3 nM; that for `CN1CCN(CCCOc2ccc(NC(=O)NC34CC5CC(CC(C5)C3)C4)cc2)CC1` was 17.9 nM.

A word on the AUC: it is concentration integrated over time. High values mean more exposure, low ones less exposure. What is called solubility is how much of the substance goes into solution per volume. As to `O=C(O)CCCCCCCCCCCNC(=O)NC12CC3CC(CC(C3)C1)C2`, the t1/2 in the data set with Mus musculus turned out to be 2.1 h. In addition, in data set [2], the AUC is 0.05 µM·h. This molecule showed a solubility in data set [3] of less than 0.125 mg/mL.

Consider `COc1cc(C(=O)N2CCN(CCCCOc3cccc(NC(=O)NC45CC6CC(CC(C6)C4)C5)c3)CC2)cc(OC)c1OC`, for which the IC50 in data set [1] is 9.6 nM. For `O=C(Nc1cccc(OCCCCN2CCN(C(=O)CCl)CC2)c1)NC12CC3CC(CC(C3)C1)C2`, in data set [1], the IC50 was found to be 1.4 nM.

Broadly, the Cmax is the highest concentration seen after dosing. What is called half-life is the time needed for the level to fall by half in the phase considered. Read a low half-life as fast loss. By Tmax is commonly meant the time at which the peak concentration occurs. Molecule `CC(C)(C)OC(=O)N1CCN(CCCCOc2cccc(NC(=O)NC34CC5CC(CC(C5)C3)C4)c2)CC1` showed a Cmax in data set [4] of 6 nM. Besides, the half-life in data set [5] was 3540 min. The AUC in data set [2] is 0.085 µM·h. The time to peak (Tmax) in data set [6] amounted to 540 min. The molecule further returned a solubility in data set [3] of 2.78 mg/mL (≈ 5280 µM). In data set [1], the IC50 is 7.1 nM. As to `O=C(Nc1ccccc1OCCCN1CCNCC1)NC12CC3CC(CC(C3)C1)C2`, in data set [1], the half-maximal inhibitory concentration (IC50) was determined as 97500 nM. As to `O=C(Nc1cccc(OCCCN2CCNCC2)c1)NC12CC3CC(CC(C3)C1)C2`, the solubility in data set [3] was found to be 0.81 mg/mL (≈ 1960 µM). Further, in data set [1], the IC50 stood at 27.2 nM. Consider `Cc1ccc(S(=O)(=O)N2CCN(CCCCOc3cccc(NC(=O)NC45CC6CC(CC(C6)C4)C5)c3)CC2)cc1`, for which the IC50 in data set [1] worked out at 3.3 nM. On the same count and under the same terms, the value for `CC(C)(C)OC(=O)N1CCN(CCCCOc2ccc(NC(=O)NC34CC5CC(CC(C5)C3)C4)cc2)CC1` was 20.1 nM; that for `CC(C)(C)OC(=O)N1CCN(CCCCCOc2cccc(NC(=O)NC34CC5CC(CC(C5)C3)C4)c2)CC1` was 11.7 nM. Still for that read-out and setting: to `O=C(Nc1cccc(OCCCCN2CCN(C(=O)C(F)(F)F)CC2)c1)NC12CC3CC(CC(C3)C1)C2` belongs 1.8 nM; to `O=C(Nc1cccc(OCCN2CCNCC2)c1)NC12CC3CC(CC(C3)C1)C2`, 67.1 nM. `CC(=O)N1CCN(CCCCOc2cccc(NC(=O)NC34CC5CC(CC(C5)C3)C4)c2)CC1`: the solubility in data set [3] is 1.82 mg/mL (≈ 3880 µM). The IC50 in data set [1] was 2.7 nM. Take `CC(C)(C)OC(=O)N1CCN(CCCCOc2ccccc2NC(=O)NC23CC4CC(CC(C4)C2)C3)CC1`: the IC50 in data set [1] turned out to be 16.5 nM.

On to `CN1CCN(CCCOc2cccc(NC(=O)NC34CC5CC(CC(C5)C3)C4)c2)CC1`, for which, in data set [3], the solubility stood at 2.21 mg/mL (≈ 5180 µM). Also, the IC50 in data set [1] stood at 23.1 nM.

In the case of `O=C(Nc1cccc(OCCCC(=O)N2CCNCC2)c1)NC12CC3CC(CC(C3)C1)C2`, the IC50 in data set [1] stood at 91.4 nM.

Consider `CC(=O)N1CCN(CCCCCOc2cccc(NC(=O)NC34CC5CC(CC(C5)C3)C4)c2)CC1`, for which, in data set [1], the IC50 was determined as 2.8 nM. On the same count and under the same terms, the value for `CN1CCN(CCCCCOc2cccc(NC(=O)NC34CC5CC(CC(C5)C3)C4)c2)CC1` was 11.5 nM.

`CC(=O)N1CCN(C(=O)CCCOc2cccc(NC(=O)NC34CC5CC(CC(C5)C3)C4)c2)CC1`: in data set [1], the IC50 came to 5.4 nM.

On to `CC(C)(C)OC(=O)N1CCN(CCCOc2ccc(NC(=O)NC34CC5CC(CC(C5)C3)C4)cc2)CC1`, for which the IC50 in data set [1] came to 14.6 nM.

For `CN1CCN(CCOc2cccc(NC(=O)NC34CC5CC(CC(C5)C3)C4)c2)CC1`, the IC50 in data set [1] was determined as 7.8 nM. Take `CC(=O)N1CCN(CCCOc2ccc(NC(=O)NC34CC5CC(CC(C5)C3)C4)cc2)CC1`: the Cmax in data set [4] came to 112 nM. In addition, the half-life in data set [5] is 360 min. Further, in data set [2], the AUC was 0.58 µM·h. The Tmax in data set [6] was found to be 30 min. The molecule further returned a solubility in data set [3] of 0.32 mg/mL (≈ 704 µM). In addition, in data set [1], the IC50 turned out to be 3.3 nM. Turning to `CC(=O)N1CCN(CCCCOc2ccccc2NC(=O)NC23CC4CC(CC(C4)C2)C3)CC1`, the IC50 in data set [1] turned out to be 3150 nM. As for `CC(C)(C)OC(=O)N1CCN(C(=O)CCCOc2cccc(NC(=O)NC34CC5CC(CC(C5)C3)C4)c2)CC1`, the IC50 in data set [1] was determined as 21.5 nM.

Take `CC(C)(C)OC(=O)N1CCN(CCOc2cccc(NC(=O)NC34CC5CC(CC(C5)C3)C4)c2)CC1`: the IC50 in data set [1] turned out to be 2.8 nM. In the case of `CC(C)(C)OC(=O)N1CCN(CCCOc2cccc(NC(=O)NC34CC5CC(CC(C5)C3)C4)c2)CC1`, in data set [4], the peak level (Cmax) was 6 nM. In addition, in data set [5], the half-life was 1380 min. This molecule gave an AUC in data set [2] of 0.1 µM·h. Besides, in data set [6], the time of peak concentration (Tmax) came to 30 min. This molecule also returned a solubility in data set [3] of 0.54 mg/mL (≈ 1050 µM). The IC50 in data set [1] came to 2.9 nM. With `CC(C)(C)OC(=O)N1CCN(CCCOc2ccccc2NC(=O)NC23CC4CC(CC(C4)C2)C3)CC1`, in data set [1], the half-inhibitory concentration (IC50) was 39.4 nM. Consider `CC(=O)N1CCN(CCCOc2cccc(NC(=O)NC34CC5CC(CC(C5)C3)C4)c2)CC1`, for which, in data set [4], the Cmax was 32 nM. The molecule further showed a half-life in data set [5] of 480 min. In addition, in data set [2], the AUC was 0.185 µM·h. In addition, the Tmax in data set [6] was 30 min. For the same molecule, the solubility in data set [3] amounted to 0.34 mg/mL (≈ 748 µM). Further, the IC50 in data set [1] came to 3.6 nM. For `O=C(Nc1ccccc1OCCCCN1CCNCC1)NC12CC3CC(CC(C3)C1)C2`, in data set [1], the IC50 amounted to 72800 nM. In data set [3], `CC(=O)N1CCN(CCOc2cccc(NC(=O)NC34CC5CC(CC(C5)C3)C4)c2)CC1` displayed a solubility of 0.52 mg/mL (≈ 1180 µM). In addition, the IC50 in data set [1] came out at 6 nM. Regarding `CN1CCN(CCCCOc2ccccc2NC(=O)NC23CC4CC(CC(C4)C2)C3)CC1`, the IC50 in data set [1] came out at 5290 nM. The molecule `CC(=O)N1CCN(CCCOc2ccccc2NC(=O)NC23CC4CC(CC(C4)C2)C3)CC1` displayed a solubility in data set [3] of 1.78 mg/mL (≈ 3920 µM). The IC50 in data set [1] was determined as 994 nM.

`CC(=O)N1CCN(CCCCOc2ccc(NC(=O)NC34CC5CC(CC(C5)C3)C4)cc2)CC1` showed a Cmax in data set [4] of 84 nM. In data set [5], this molecule had a half-life of 840 min. In data set [2], the AUC is 0.67 µM·h. For the same molecule, the Tmax in data set [6] is 30 min. The molecule also came in with a solubility in data set [3] of 0.7 mg/mL (≈ 1490 µM). Moreover, the IC50 in data set [1] turned out to be 7 nM.

With `O=C(Nc1ccc(OCCCN2CCNCC2)cc1)NC12CC3CC(CC(C3)C1)C2`, the 50% inhibitory concentration (IC50) in data set [1] amounted to 156 nM. Still for that read-out and setting: to `CN1CCN(CCCOc2ccccc2NC(=O)NC23CC4CC(CC(C4)C2)C3)CC1` belongs 2880 nM. In turn, `CS(=O)(=O)N1CCN(CCCCOc2cccc(NC(=O)NC34CC5CC(CC(C5)C3)C4)c2)CC1` had a Cmax in data set [4] of 160 nM. This molecule showed a half-life in data set [5] of 210 min. The AUC in data set [2] is 0.333 µM·h. Also, the Tmax in data set [6] was 30 min. Besides, the solubility in data set [3] is 2.97 mg/mL (≈ 5880 µM). For the same molecule, the IC50 in data set [1] was determined as 1 nM. With `O=C(Nc1ccc(OCCCCN2CCNCC2)cc1)NC12CC3CC(CC(C3)C1)C2`, in data set [1], the IC50 was 126 nM. The same measure, in the same setting: the value for `O=C(Nc1cccc(OCCCCN2CCNCC2)c1)NC12CC3CC(CC(C3)C1)C2` was 14.8 nM; that for `O=C(Nc1cccc(OCCCCN2CCN(C(=O)c3ccc(C(F)(F)F)cc3)CC2)c1)NC12CC3CC(CC(C3)C1)C2` was 13.6 nM.
